Reference: ChEMBL document CHEMBL4033795, “Design, Synthesis, and Structure-Activity Relationship Study of 2-Oxo-3,4-dihydropyrimido[4,5- d]pyrimidines as New Colony Stimulating Factor 1 Receptor (CSF1R) Kinase Inhibitors” (J Med Chem, 2018)

What was measured:
[1] = Cmax in Sprague-Dawley rat at 25 mg/kg administered via oral gavage measured up to 72 hrs by LC/MS analysis; format: ADME, organism-based; design: dose 25 mg/kg, route oral; conditions: in vivo
In short: (§1)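 Male Sprague-Dawley rats, 4–6 weeks old, acclimatised 1 week, were dosed iv at 5 mg/kg or by oral gavage at 25 mg/kg. Vehicle was 2% DMSO, 4% EtOH, 4% castor oil, 90% H2O. Blood was drawn by orbital sinus puncture from 2 min to 72 h into heparinized tubes. Plasma was assayed by LC/MS with propranolol as internal standard. Three animals per group.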

[2] = biological target: Epidermal growth factor receptor (Homo sapiens, UniProt P00533); assay: Inhibition of recombinant human wild type GST-tagged EGFR cytoplasmic domain (668 to 1210 residues) expressed in baculovirus using tyr4 peptide as substrate after 1 hr by FRET-based Z'-Lyte assay
[3] = Half life in Sprague-Dawley rat at 25 mg/kg administered via oral gavage measured up to 72 hrs by LC/MS analysis; format: ADME, organism-based; conditions: in vivo; in short: as §1
Rattus norvegicus [4] = assay: Apparent clearance in Sprague-Dawley rat at 25 mg/kg administered via oral gavage measured up to 72 hrs by LC/MS analysis; format: ADME, organism-based; conditions: in vivo, iv, 5 mg/kg, in the assay text read “5 mg/kg administered intravenously” for “25 mg/kg administered via oral gavage”; in short: as §1
[5] = Half life in Sprague-Dawley rat at 5 mg/kg, iv measured up to 72 hrs by LC/MS analysis; format: ADME, organism-based; conditions: in vivo; in short: as §1
Homo sapiens = organism: Homo sapiens; assay: Selectivity ratio of IC50 for recombinant human wild type GST-tagged EGFR cytoplasmic domain (668 to 1210 residues) expressed in baculovirus to IC50 for recombinant human His-tagged CSF1R cytoplasmic domain (538 to 910 residues) expressed in baculovirus
In short: (§2)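 Z′-Lyte FRET assay with CSF1R or EGFR and 2 μM Tyr4 peptide substrate in 1× kinase buffer. ATP was supplied as a 100 μM solution, a stock and not the final concentration. Compounds were 3-fold serially diluted in DMSO. Reaction ran 1 h at room temperature, followed by 1 h development and a stop reagent. Phospho-peptide, no-ATP and DMSO controls were included. IC50 by curve fitting; mean of at least three independent experiments.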

[6] = Oral bioavailability in Sprague-Dawley rat at 25 mg/kg administered via gavage measured up to 72 hrs by LC/MS analysis; format: ADME, organism-based; conditions: in vivo; in short: as §1
[7] = AUC (0 to infinity) in Sprague-Dawley rat at 5 mg/kg, iv measured up to 72 hrs by LC/MS analysis; format: ADME, organism-based; design: dose 5 mg/kg, time infinity, route intravenous; conditions: in vivo; in short: as §1
Rattus norvegicus [8] = assay: AUC (0 to infinity) in Sprague-Dawley rat at 25 mg/kg administered via oral gavage measured up to 72 hrs by LC/MS analysis; format: ADME, organism-based; design: dose 25 mg/kg, route oral, time infinity; conditions: in vivo; in short: as §1
[9] = biological target: Macrophage colony-stimulating factor 1 receptor (Homo sapiens, UniProt P07333); assay: Inhibition of recombinant human His-tagged CSF1R cytoplasmic domain (538 to 910 residues) expressed in baculovirus using tyr4 peptide as substrate after 1 hr by FRET-based Z'-Lyte assay; in short: as §2
Macrophage colony-stimulating factor 1 receptor, sequence (P07333 whole entry, the tested form may be a part): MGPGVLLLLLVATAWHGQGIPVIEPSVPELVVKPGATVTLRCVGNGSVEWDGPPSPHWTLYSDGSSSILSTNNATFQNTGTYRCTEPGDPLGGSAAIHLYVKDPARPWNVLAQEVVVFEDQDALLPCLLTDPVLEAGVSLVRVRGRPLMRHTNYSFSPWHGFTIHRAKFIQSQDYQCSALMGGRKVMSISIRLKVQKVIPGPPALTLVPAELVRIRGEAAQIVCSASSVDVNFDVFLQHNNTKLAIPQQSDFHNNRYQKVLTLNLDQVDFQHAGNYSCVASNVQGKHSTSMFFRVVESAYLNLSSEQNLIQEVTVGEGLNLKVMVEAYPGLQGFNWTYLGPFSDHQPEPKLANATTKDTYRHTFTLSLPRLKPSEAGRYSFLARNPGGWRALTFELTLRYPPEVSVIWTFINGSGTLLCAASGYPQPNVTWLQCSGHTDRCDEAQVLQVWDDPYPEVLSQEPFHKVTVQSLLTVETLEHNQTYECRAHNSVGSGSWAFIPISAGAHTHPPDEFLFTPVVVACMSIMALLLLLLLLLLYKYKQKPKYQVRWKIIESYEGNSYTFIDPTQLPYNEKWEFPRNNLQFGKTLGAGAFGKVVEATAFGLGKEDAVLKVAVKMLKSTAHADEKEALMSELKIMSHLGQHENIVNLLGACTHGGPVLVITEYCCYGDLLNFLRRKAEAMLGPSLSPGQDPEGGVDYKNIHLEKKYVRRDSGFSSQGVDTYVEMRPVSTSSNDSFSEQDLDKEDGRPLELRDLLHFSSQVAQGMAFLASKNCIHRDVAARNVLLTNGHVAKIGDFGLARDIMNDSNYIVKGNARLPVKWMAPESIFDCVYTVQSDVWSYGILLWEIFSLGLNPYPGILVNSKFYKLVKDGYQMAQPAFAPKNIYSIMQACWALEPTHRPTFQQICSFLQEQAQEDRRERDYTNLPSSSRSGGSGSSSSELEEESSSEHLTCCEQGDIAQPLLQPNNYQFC

Epidermal growth factor receptor, sequence (P00533 whole entry, the tested form may be a part): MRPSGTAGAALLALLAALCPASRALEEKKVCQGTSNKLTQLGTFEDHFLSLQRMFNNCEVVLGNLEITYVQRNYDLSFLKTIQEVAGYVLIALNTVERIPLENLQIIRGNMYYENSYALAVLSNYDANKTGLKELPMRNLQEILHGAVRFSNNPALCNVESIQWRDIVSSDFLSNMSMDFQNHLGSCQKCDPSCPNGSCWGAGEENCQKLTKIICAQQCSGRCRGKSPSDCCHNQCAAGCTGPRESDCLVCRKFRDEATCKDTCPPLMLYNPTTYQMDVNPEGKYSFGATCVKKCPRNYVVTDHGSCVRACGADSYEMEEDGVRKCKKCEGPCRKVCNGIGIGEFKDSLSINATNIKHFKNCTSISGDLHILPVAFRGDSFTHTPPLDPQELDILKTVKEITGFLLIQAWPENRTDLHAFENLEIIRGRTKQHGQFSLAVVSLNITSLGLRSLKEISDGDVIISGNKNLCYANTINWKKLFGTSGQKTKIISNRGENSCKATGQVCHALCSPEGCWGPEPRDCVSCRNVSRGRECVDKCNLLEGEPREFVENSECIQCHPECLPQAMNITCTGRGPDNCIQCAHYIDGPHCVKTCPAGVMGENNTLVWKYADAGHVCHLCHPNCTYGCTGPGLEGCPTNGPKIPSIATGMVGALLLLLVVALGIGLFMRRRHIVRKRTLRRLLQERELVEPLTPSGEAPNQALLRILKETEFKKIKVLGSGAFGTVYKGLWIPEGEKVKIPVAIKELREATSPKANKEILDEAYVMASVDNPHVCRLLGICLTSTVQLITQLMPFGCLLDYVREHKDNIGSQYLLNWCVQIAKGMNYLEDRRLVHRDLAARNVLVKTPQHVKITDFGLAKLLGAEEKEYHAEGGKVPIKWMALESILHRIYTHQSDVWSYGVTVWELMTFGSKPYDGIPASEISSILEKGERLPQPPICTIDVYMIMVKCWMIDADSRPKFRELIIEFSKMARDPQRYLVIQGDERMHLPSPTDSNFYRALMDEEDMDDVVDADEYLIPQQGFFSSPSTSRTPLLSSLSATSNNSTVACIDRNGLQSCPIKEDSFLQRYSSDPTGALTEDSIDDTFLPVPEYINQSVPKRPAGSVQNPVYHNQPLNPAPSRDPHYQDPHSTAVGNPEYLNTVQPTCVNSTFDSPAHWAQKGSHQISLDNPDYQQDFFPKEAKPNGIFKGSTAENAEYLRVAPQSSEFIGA

| Cmax [1] | IC50 [2] | half-life [3] | CL(app) (Rattus norvegicus [4]) | half-life [5] | Ratio IC50 (Homo sapiens) | bioavailability [6] | AUC(0-inf) [7] | AUC (Rattus norvegicus [8]) | IC50 [9] | Structure (SMILES) |
| --- | --- | --- | --- | --- | --- | --- | --- | --- | --- | --- |
| 396 ng/mL | 362 nM | 1.6 h | 44 mL/min/kg | 2.3 h | 99 to 200 | 17.1% | 1900 ng·h/mL | 1630 ng·h/mL | 2 nM | CCC(=O)N1CC[C@H](N2C(=O)N(c3cc(OC)ccc3F)Cc3cnc(Nc4ccc(N5CCN(C)CC5)c(C)c4)nc32)C1 |
| 988 ng/mL |  | 1.89 h | 30.7 mL/min/kg | 3.48 h |  | 38.6% | 2770 ng·h/mL | 5311 ng·h/mL | 2.1 nM | CCC(=O)N1CC[C@H](N2C(=O)N(c3cc(OC)ccc3Cl)Cc3cnc(Nc4ccc(N5CCN(C)CC5)c(C)c4)nc32)C1 |
